Measured values: paper PMC4876717 (ACS chemical neuroscience, 2015)
Values belong to the molecule of their own block, whether it stands above or below them.

Key:
FAAH [1] = details: read-out: IC50 to FAAH in vitro; cited from earlier work
[2] = system: triacylglycerol hydrolase (TGH); details: relative to FAAH; cited from earlier work
[3] = system: hydrolytic enzyme KIAA1363; details: relative to FAAH; cited from earlier work
[4] = cited from earlier work
[5] = Stability of formulated tracer; assay type: physicochemical; details: within 90 min after formulation in saline
[6] = Lipophilicity, n-octanol/PBS liquid-liquid partition; assay type: physicochemical; details: pH 7.4
In short: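 Radiolabelled test compound (~150,000 cpm) shaken with n-octanol (3.0 g) and 0.1 M sodium phosphate-buffered saline pH 7.40 (3.0 g): vortexed 3 min at room temperature, centrifuged 3500 rpm 5 min. Weighed aliquots of each phase gamma-counted. Remaining organic layer repartitioned until logD values were consistent. LogD = log[(cpm/g octanol)/(cpm/g PBS)]. Triplicate.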

[7] = PET imaging in rats, brain uptake; assay type: in vivo, Sprague-Dawley rats
In short: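 Male Sprague-Dawley rats (7 weeks, 210–230 g) under isoflurane (5% induction, 1–2% maintenance). Tail-vein catheter used to inject tracer (40–51 MBq, 0.7–1 nmol/200 μL). Scans: 90 min 3D list mode, 350–750 keV, binned 1 min × 4, 2 min × 8, […]. Filtered back-projection. ROIs on whole brain, cerebral cortex and cerebellum. Decay-corrected SUV from injected activity and body weight. n = 3.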

[8] = Whole body biodistribution in mice; assay type: in vivo, ddY mice; details: for Distribution of radioactivity, blood / Distribution of radioactivity, brain / Distribution of radioactivity, heart / Distribution of radioactivity, kidneys / Distribution of radioactivity, liver / Distribution of radioactivity, lungs / Distribution of radioactivity, muscle / Distribution of radioactivity, small intestine / Distribution of radioactivity, spleen / Distribution of radioactivity, testes: mean ± SD, n = 3
In short: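 Male ddY mice (7 weeks, 34–36 g) given tracer in saline (2 MBq, 0.03 nmol/200 μL) via tail vein. Three mice killed at each time point: 1, 5, 15, 30 and 60 min. Blood, brain, heart, lung, liver, spleen, kidneys, small intestine with contents, muscle and testes removed and weighed. Tissues gamma-counted with decay correction. Uptake expressed as %ID/g wet tissue.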

PgP/Bcrp = assay: PET imaging in wild-type and PgP/Bcrp knockout mice; assay type: in vivo
In short: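 Male […] mice, wild-type and Abcb1a/1b−/−Abcg2−/− (17–18 weeks), set up in the scanner as for the rat scans. Tracer (18 MBq, 0.12 nmol/100 μL) injected via tail-vein line. Dynamic 3D list-mode acquisition for 60 min (1 min × 4, 2 min × 8, 5 min × 8). Regional time-activity curves taken as SUV, processed as for rats. Three mice per genotype.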

[9] = Radiometabolite analysis in rat plasma and brain homogenate; assay type: in vivo, Sprague-Dawley rats; details: 15 min post-tracer injection
In short: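 Sprague-Dawley rats (n = 3) given tracer iv (82 MBq, 1.1 nmol) and killed at 15 min. Plasma separated (15,000 g, 2 min, 4 °C) and deproteinised with equal volume acetonitrile. Brain homogenised in ice-cold acetonitrile/water 1:1 and centrifuged; supernatant recovery >90%. Supernatants run on radio-HPLC (C18, acetonitrile/0.05 M NH4OAc 2:8, 2 mL/min). Parent fraction = parent peak area/total peak area × 100, decay-corrected.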

FAAH [10] = target: T1, FAAH (Rattus norvegicus, UniProt P97612); assay: PET blocking study with URB597 in rats; assay type: in vivo, Sprague-Dawley rats; details: pretreatment with URB597 3 mg/kg, 30 min iv before injection
T1 sequence (P97612 1-579): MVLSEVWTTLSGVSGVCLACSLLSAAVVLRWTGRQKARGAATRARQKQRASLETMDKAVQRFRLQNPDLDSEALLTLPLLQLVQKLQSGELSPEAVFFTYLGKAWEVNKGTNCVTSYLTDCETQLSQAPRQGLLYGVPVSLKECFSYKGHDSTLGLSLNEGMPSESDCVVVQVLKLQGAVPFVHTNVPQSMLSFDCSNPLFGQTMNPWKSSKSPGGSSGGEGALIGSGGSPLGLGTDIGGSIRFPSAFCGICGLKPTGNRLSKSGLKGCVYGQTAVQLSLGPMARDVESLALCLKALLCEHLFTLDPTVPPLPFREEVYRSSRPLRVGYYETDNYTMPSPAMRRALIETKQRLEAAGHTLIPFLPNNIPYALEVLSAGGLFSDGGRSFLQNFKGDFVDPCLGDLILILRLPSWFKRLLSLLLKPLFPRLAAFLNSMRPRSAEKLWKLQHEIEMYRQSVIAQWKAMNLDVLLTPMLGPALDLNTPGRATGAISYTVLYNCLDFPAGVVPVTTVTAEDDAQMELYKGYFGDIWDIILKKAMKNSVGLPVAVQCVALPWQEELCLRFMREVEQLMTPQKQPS
In short: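 Blocking arm of the rat brain PET, run in male Sprague-Dawley rats under isoflurane. Unlabelled FAAH inhibitor (3.0 mg/kg, in 300 μL saline with 10% ethanol and 5% Tween 80) given 30 min before the tracer (40–51 MBq, 0.7–1 nmol iv). Dynamic 90 min list-mode scan. Regional brain uptake taken as decay-corrected SUV and compared with baseline. Three rats per condition.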

Compound: COc1ccccc1CCCCCCC(=O)c1ncc(-c2ccccn2)o1 [MPPO, 7-(2-methoxyphenyl)-1-(5-(pyridin-2-yl)oxazol-2-yl)heptan-1-one]
- IC50 (FAAH [1]): 10 nM
- selectivity over triacylglycerol hydrolase (TGH) [2]: greater than 500 fold
- selectivity over hydrolytic enzyme KIAA1363 [3]: > 10^5 fold

Compound: O=C(Nc1cccnn1)N1CCC(=Cc2cccc(Oc3ccc(C(F)(F)F)cn3)c2)CC1 [[^11C]PF-04457845]
- logD7.4 [4]: 3.48

- radiolysis after formulation [5]: no radiolysis was observed
- logD [6]: 3.43
- time of peak radioactivity in brain tissues ([7]; rat brain PET, after injection): 1.5 min
- highest (peak) radioactivity in cerebellar nuclei ([7]; rat brain PET, baseline): 0.87 SUV
- brain washout, 5 min/60 min ratio ([7]; rat whole brain PET): 5.1
- maximum uptake in whole brain ([7]; rat whole brain PET): 0.65 SUV
- brain uptake ([8]; mice biodistribution): 0.8 SUV
- Distribution of radioactivity, blood ([8]; mice, 1 min after injection): 1.83 ± 0.15 %ID/g
- Distribution of radioactivity, brain ([8]; mice, 1 min after injection): 1.87 ± 0.20 %ID/g
- Distribution of radioactivity, heart ([8]; mice, 1 min after injection): 6.89 ± 0.60 %ID/g
- Distribution of radioactivity, kidneys ([8]; mice, 1 min after injection): 12.64 ± 0.56 %ID/g
- Distribution of radioactivity, liver ([8]; mice, 1 min after injection): 9.78 ± 1.10 %ID/g
- Distribution of radioactivity, lungs ([8]; mice, 1 min after injection): 17.47 ± 3.88 %ID/g
- Distribution of radioactivity, muscle ([8]; mice, 1 min after injection): 1.78 ±0.16 %ID/g
- Distribution of radioactivity, small intestine ([8]; mice, 1 min after injection): 3.08 ± 0.29 %ID/g
- Distribution of radioactivity, spleen ([8]; mice, 1 min after injection): 2.28 ± 0.50 %ID/g
- Distribution of radioactivity, testes ([8]; mice, 1 min after injection): 0.44 ± 0.05 %ID/g
- Distribution of radioactivity, blood ([8]; mice, 5 min after injection): 0.75 ± 0.07 %ID/g
- Distribution of radioactivity, brain ([8]; mice, 5 min after injection): 2.27 ± 0.16 %ID/g
- Distribution of radioactivity, heart ([8]; mice, 5 min after injection): 1.65 ± 0.07 %ID/g
- Distribution of radioactivity, kidneys ([8]; mice, 5 min after injection): 17.17 ± 1.67 %ID/g
- Distribution of radioactivity, liver ([8]; mice, 5 min after injection): 18.61 ± 2.31 %ID/g
- Distribution of radioactivity, lungs ([8]; mice, 5 min after injection): 4.88 ± 0.41 %ID/g
- Distribution of radioactivity, muscle ([8]; mice, 5 min after injection): 1.03 ± 0.09 %ID/g
- Distribution of radioactivity, small intestine ([8]; mice, 5 min after injection): 7.22 ± 0.89 %ID/g
- Distribution of radioactivity, spleen ([8]; mice, 5 min after injection): 1.29 ± 0.22 %ID/g
- Distribution of radioactivity, testes ([8]; mice, 5 min after injection): 0.67 ± 0.02 %ID/g
- Distribution of radioactivity, blood ([8]; mice, 15 min after injection): 0.38 ± 0.03 %ID/g
- Distribution of radioactivity, brain ([8]; mice, 15 min after injection): 1.81 ± 0.09 %ID/g
- Distribution of radioactivity, heart ([8]; mice, 15 min after injection): 0.55 ± 0.01 %ID/g
- Distribution of radioactivity, kidneys ([8]; mice, 15 min after injection): 13.70 ± 0.69 %ID/g
- Distribution of radioactivity, liver ([8]; mice, 15 min after injection): 20.05 ± 1.43 %ID/g
- Distribution of radioactivity, lungs ([8]; mice, 15 min after injection): 1.20 ± 0.04 %ID/g
- Distribution of radioactivity, muscle ([8]; mice, 15 min after injection): 0.58 ± 0.17 %ID/g
- Distribution of radioactivity, small intestine ([8]; mice, 15 min after injection): 18.54 ± 4.00 %ID/g
- Distribution of radioactivity, spleen ([8]; mice, 15 min after injection): 0.60 ± 0.03 %ID/g
- Distribution of radioactivity, testes ([8]; mice, 15 min after injection): 0.59 ± 0.00 %ID/g
- Distribution of radioactivity, blood ([8]; mice, 30 min after injection): 0.34 ± 0.05 %ID/g
- Distribution of radioactivity, brain ([8]; mice, 30 min after injection): 1.40 ± 0.15 %ID/g
- Distribution of radioactivity, heart ([8]; mice, 30 min after injection): 0.51 ± 0.03 %ID/g
- Distribution of radioactivity, kidneys ([8]; mice, 30 min after injection): 9.55 ± 0.65 %ID/g
- Distribution of radioactivity, liver ([8]; mice, 30 min after injection): 17.47 ± 1.10 %ID/g
- Distribution of radioactivity, lungs ([8]; mice, 30 min after injection): 1.19 ± 0.18 %ID/g
- Distribution of radioactivity, muscle ([8]; mice, 30 min after injection): 0.50 ± 0.17 %ID/g
- Distribution of radioactivity, spleen ([8]; mice, 30 min after injection): 0.49 ± 0.03 %ID/g
- Distribution of radioactivity, testes ([8]; mice, 30 min after injection): 0.48 ± 0.02 %ID/g
- Distribution of radioactivity, heart ([8]; mice, 60 min after injection): 0.32 ± 0.03 %ID/g
- Distribution of radioactivity, kidneys ([8]; mice, 60 min after injection): 6.20 ± 0.70 %ID/g
- Distribution of radioactivity, liver ([8]; mice, 60 min after injection): 13.69 ±0.63 %ID/g
- Distribution of radioactivity, lungs ([8]; mice, 60 min after injection): 0.64 ± 0.08 %ID/g
- Distribution of radioactivity, muscle ([8]; mice, 60 min after injection): 0.24 ± 0.04 %ID/g
- Distribution of radioactivity, small intestine ([8]; mice, 60 min after injection): 13.75 ±3.44 %ID/g
- Distribution of radioactivity, spleen ([8]; mice, 60 min after injection): 0.37 ±0.01 %ID/g
- Distribution of radioactivity, testes ([8]; mice, 60 min after injection): 0.30 ± 0.03 %ID/g
- blood clearance, 1 min/60 min ratio ([8]; mice, blood radioactivity): 6.1
- brain washout, 5 min/60 min ratio ([8]; mice, brain radioactivity): 2.6
- peak brain uptake, cerebellum (PgP/Bcrp; PgP/Bcrp KO mice): 1.04 SUV
- ratio of KO/WT in AUC, cerebellum (PgP/Bcrp; PgP/Bcrp KO vs wild type mice): 1.2
- ratio of KO/WT in AUC, cerebral cortex (PgP/Bcrp; PgP/Bcrp KO vs wild type mice): 1.2
- substrate for Pgp/Bcrp (PgP/Bcrp; mice, blood-brain barrier): not likely a substrate for Pgp/Bcrp
- peak brain uptake, cerebellum (PgP/Bcrp; wild type mice): 0.78 SUV
- peak brain uptake, cerebral cortex (PgP/Bcrp; wild type mice): 0.74 SUV
- metabolism (radioactivity associated with hydrophilic metabolites) ([9]; rat brain homogenates): 75%
- metabolism (radioactivity associated with hydrophilic metabolites) ([9]; rat plasma): 90%
- specificity to FAAH in rat brains (FAAH [10]): modest
Compound: [11CH3]Oc1ccccc1CCCCCCC(=O)c1ncc(-c2ccccn2)o1 [[^11C]MPPO, 7-(2-[^11C]methoxyphenyl)-1-(5-(pyridin-2-yl)oxazol-2-yl)heptan-1-one]

Compound: O=[11C](NC1CCCCC1)Oc1ccc(O)c(-c2ccccc2)c1 [[^11C]CURB]
- logD7.4 [4]: 2.8
